Laboratory results taken from ChEMBL document CHEMBL4680065, “Pharmacophore-based screening of diamidine small molecule inhibitors for protein arginine methyltransferases” (RSC Med Chem, 2021).

What was measured:
[1] = biological target: T1, Histone-arginine methyltransferase CARM1 (Homo sapiens) (UniProt Q86X55); test: Inhibition of recombinant GST-tagged CARM1 (unknown origin) expressed in Escherichia coli assessed as residual activity at 10 uM using histone H3.3 peptide as substrate incubated for 120 mins in presence of [3H]-SAM cofactor by radioactive filter plate assay relative to control
T1 sequence (whole entry): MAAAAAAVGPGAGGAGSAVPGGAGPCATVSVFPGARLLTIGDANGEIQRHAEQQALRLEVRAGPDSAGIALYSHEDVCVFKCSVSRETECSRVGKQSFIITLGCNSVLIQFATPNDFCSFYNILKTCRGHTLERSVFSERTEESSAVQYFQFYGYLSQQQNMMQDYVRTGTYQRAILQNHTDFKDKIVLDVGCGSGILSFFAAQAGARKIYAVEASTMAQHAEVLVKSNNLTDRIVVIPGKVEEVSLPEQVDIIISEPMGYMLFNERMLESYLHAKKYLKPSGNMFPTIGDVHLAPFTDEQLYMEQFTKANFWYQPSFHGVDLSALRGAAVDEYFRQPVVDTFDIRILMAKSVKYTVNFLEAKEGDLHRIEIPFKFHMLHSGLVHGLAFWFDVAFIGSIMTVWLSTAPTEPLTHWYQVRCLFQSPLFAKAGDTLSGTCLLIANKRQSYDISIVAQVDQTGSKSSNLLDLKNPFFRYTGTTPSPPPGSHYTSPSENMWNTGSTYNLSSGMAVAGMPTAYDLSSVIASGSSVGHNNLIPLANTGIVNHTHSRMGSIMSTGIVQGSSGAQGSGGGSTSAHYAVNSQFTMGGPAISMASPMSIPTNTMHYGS

[2] = biological target: PRMT5/MEP50 complex (Homo sapiens) (UniProt O14744+Q9BQA1); test: Inhibition of PRMT5/MEP50 (unknown origin) assessed as residual activity at 10 uM using biotin-labeled histone H4-20 peptide as substrate incubated for 8 mins in presence of [3H]-SAM cofactor by scintillation proximity assay relative to control; format: protein-complex assay
Method in brief: (§1)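 Single-point profiling used 10 μM inhibitor added to the enzyme, [3H]-SAM and substrate mixture. Methylated substrate was quantified by scintillation proximity assay. Reactions were held at initial rate, with yield under 10% and substrate near Km. Enzyme, [3H]-SAM and substrate final levels are given in the supplement.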

[3] = biological target: T2, Protein arginine N-methyltransferase 7 (Homo sapiens) (UniProt Q9NVM4); test: Inhibition of recombinant GST-tagged PRMT7 (unknown origin) expressed in Escherichia coli assessed as residual activity at 10 uM using biotin-labeled SMD1 as substrate incubated for 120 mins in presence of [3H]-SAM cofactor by scintillation proximity assay relative to control; method in brief: as §1
T2 sequence (whole entry): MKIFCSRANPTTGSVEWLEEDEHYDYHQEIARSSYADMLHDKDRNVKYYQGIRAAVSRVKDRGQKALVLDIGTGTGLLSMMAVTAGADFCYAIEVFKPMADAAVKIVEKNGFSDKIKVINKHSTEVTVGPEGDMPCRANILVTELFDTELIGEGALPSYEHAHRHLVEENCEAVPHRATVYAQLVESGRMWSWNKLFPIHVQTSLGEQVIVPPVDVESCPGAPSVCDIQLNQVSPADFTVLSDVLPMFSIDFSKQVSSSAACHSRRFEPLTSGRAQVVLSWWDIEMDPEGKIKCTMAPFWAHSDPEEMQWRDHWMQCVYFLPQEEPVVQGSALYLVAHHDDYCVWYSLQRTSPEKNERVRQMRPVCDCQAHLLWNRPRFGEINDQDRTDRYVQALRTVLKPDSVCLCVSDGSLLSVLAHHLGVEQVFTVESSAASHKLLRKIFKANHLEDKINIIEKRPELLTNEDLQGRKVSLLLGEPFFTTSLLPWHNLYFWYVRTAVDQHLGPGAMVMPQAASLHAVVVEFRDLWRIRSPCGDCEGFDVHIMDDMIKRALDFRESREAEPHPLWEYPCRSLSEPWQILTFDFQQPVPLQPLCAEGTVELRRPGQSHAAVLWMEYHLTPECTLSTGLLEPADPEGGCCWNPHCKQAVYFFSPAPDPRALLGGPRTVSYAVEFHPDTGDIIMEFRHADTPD

PRMT5/MEP50 complex = PRMT5/MEP50 complex (Homo sapiens, UniProt O14744); test: Inhibition of PRMT5/MEP50 (unknown origin) using biotin-labeled histone H4-20 peptide as substrate incubated for 8 mins in presence of [3H]-SAM cofactor by scintillation proximity assay; format: protein-complex assay
Sequence of PRMT5/MEP50 complex (O14744 whole entry): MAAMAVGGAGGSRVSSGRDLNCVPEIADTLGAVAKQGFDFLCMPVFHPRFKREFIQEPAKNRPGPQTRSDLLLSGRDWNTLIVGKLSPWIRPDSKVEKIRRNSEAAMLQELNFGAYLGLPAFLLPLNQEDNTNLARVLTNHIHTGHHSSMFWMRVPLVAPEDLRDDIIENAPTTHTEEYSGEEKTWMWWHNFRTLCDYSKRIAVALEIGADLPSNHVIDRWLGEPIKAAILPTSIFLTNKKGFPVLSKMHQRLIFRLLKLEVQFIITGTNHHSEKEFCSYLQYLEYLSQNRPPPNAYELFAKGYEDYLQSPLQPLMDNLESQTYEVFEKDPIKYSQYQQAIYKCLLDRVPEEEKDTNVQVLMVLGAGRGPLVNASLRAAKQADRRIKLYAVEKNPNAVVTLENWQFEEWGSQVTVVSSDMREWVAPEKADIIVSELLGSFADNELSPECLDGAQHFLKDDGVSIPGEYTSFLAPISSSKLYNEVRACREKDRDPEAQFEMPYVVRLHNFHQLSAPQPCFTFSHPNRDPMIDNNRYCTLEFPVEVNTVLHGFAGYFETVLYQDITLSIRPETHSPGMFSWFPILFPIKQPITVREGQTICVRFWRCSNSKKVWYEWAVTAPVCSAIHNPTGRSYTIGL
Sequence of PRMT5/MEP50 complex (Q9BQA1 whole entry, further chain): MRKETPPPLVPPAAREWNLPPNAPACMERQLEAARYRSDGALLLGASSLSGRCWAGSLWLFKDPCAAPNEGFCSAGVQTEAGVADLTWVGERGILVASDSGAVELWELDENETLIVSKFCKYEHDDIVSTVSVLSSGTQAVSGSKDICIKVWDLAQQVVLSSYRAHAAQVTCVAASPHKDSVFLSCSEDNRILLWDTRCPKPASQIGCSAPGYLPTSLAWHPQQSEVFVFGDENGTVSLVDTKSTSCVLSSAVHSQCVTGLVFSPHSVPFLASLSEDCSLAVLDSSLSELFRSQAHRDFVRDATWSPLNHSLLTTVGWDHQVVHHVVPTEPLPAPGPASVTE
Method in brief: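 Part of a methyltransferase selectivity panel. Test compound was serially diluted into a mixture of enzyme, [3H]-SAM cofactor and substrate. Methylated substrate was quantified by scintillation proximity assay. Reactions were held at initial-rate conditions with substrate turnover under 10%, and substrate concentrations were near Km.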

[4] = biological target: Protein arginine N-methyltransferase 6 (Homo sapiens, UniProt Q96LA8); test: Inhibition of PRMT6 (unknown origin) assessed as residual activity at 10 uM using biotin-labeled SMD1 as substrate incubated for 30 mins in presence of [3H]-SAM cofactor by scintillation proximity assay relative to control; method in brief: as §1
Sequence of Protein arginine N-methyltransferase 6 (Q96LA8 whole entry, looked up): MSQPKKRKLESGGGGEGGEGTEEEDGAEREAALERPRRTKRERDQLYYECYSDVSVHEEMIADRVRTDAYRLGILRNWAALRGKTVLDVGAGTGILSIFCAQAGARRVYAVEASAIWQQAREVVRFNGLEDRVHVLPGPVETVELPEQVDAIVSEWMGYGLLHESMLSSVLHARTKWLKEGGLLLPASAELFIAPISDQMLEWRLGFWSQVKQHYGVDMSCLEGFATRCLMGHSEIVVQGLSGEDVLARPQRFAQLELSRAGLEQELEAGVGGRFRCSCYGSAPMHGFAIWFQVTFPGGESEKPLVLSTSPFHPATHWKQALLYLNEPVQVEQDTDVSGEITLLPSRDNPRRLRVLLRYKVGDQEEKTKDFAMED

Molecule `N=C(N)c1ccc(Nc2ccc(-c3cc4ccc(C(=N)N)cc4[nH]3)cc2)cc1` has an Activity [1] of 50.7%, an Activity [2] of 35.1% and an Activity [3] of 32.1%. It also gave an IC50 (PRMT5/MEP50 complex) of 6.8 µM and an Activity [4] of 22.9%.
